In brackets after ≈: the same amount, converted by molar mass.
Assays:
[1] = test system: Enterococcus faecium; test: In vitro antibacterial activity against gram-positive Enterococcus faecium ATCC 8043; type: functional; conditions: Enterococcus faecium, ATCC 8043; read-out: MIC
Summary of the method: (§1)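 Agar dilution MIC determination following the National Committee for Clinical Laboratory Standards recommendations.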

[2] = test system: Escherichia coli; test: In vitro antibacterial activity against gram negative Escherichia coli KNK 437; type: functional; conditions: Escherichia coli; read-out: MIC; summary of the method: as §1
[3] = test system: Pseudomonas aeruginosa; test: In vivo efficacy against Pseudomonas aeruginosa 5007 in mouse protection test after subcutaneous administration; type: functional; conditions: Pseudomonas aeruginosa, sc; read-out: ED50
Summary of the method: (§2)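 Mouse protection model: mice infected intravenously with 100-fold LD50 of the organism. Compound given by subcutaneous injection or oral gavage at 1 and 5 h after infection, over a dose range. Deaths tracked for 7 days post-inoculation. ED50 is the dose giving 50% survival of treated mice over the trial.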

[4] = test system: Staphylococcus aureus; test: In vivo efficacy against Staphylococcus aureus NCTC 10649M in mouse protection test after p.o. administration.; type: functional; conditions: Staphylococcus aureus, po; read-out: ED50; summary of the method: as §2
[5] = test system: Staphylococcus aureus; test: In vivo efficacy against Staphylococcus aureus NCTC 10649M in mouse; type: functional; conditions: Staphylococcus aureus; read-out: ED50; summary of the method: as §2
[6] = test system: Mus musculus; test: In vivo efficacy against Streptococcus pneumoniae ATCC 6303 in mouse protection test after administration by oral gavage; type: functional; summary of the method: as §2
[7] = test system: Streptococcus pneumoniae; test: In vivo efficacy against Streptococcus pneumoniae ATCC 6303 in mouse protection test after s.c. administration.; type: functional; conditions: Streptococcus pneumoniae, sc; read-out: ED50; summary of the method: as §2
[8] = test system: Escherichia coli; test: In vivo efficacy against Escherichia coli JUHL in mouse protection test after p.o. administration.; type: functional; conditions: Escherichia coli, po; read-out: ED50; summary of the method: as §2
[9] = test system: Escherichia coli; test: In vivo efficacy against Escherichia coli JUHL in mouse protection test after subcutaneous administration; type: functional; conditions: Escherichia coli, sc; read-out: ED50; summary of the method: as §2
[10] = test system: Pseudomonas aeruginosa; test: In vivo efficacy against Pseudomonas aeruginosa 5007 in mouse protection test after administration by oral gavage; type: functional; conditions: Pseudomonas aeruginosa, po; read-out: ED50; summary of the method: as §2
[11] = test system: Pseudomonas aeruginosa; test: In vitro antibacterial activity against Gram-negative Pseudomonas aeruginosa 5007; type: functional; conditions: Pseudomonas aeruginosa; read-out: MIC; summary of the method: as §1
[12] = test system: Pseudomonas aeruginosa; test: In vitro antibacterial activity against gram negative P. aeruginosa DPHP 5263; type: functional; conditions: Pseudomonas aeruginosa, DPHP 5263; read-out: MIC; summary of the method: as §1
[13] = test system: Burkholderia cepacia; test: In vitro antibacterial activity against gram negative Pseudomonas cepacia 2961; type: functional; conditions: Burkholderia cepacia; read-out: MIC; summary of the method: as §1
[14] = test system: Staphylococcus aureus; test: In vitro antibacterial activity against gram-positive Staphylococcus aureus 1775; type: functional; conditions: Staphylococcus aureus; read-out: MIC; summary of the method: as §1
[15] = test system: Staphylococcus aureus; test: In vitro antibacterial activity against gram-positive Staphylococcus aureus NCTC 10649M; type: functional; conditions: Staphylococcus aureus, NCTC 10649; read-out: MIC; summary of the method: as §1
[16] = test system: Streptococcus pyogenes; test: In vitro antibacterial activity against gram positive Streptococcus pyogenes 930; type: functional; conditions: Streptococcus pyogenes; read-out: MIC; summary of the method: as §1
[17] = test system: Mus musculus; test: In vivo efficacy against Staphylococcus aureus NCTC 10649M in mouse protection test

| SMILES | MIC [1] | MIC [2] | MIC [11] | MIC [12] | MIC [13] | MIC [14] | MIC [15] | MIC [16] | ED50 [3] | ED50 [4] | ED50 [5] | ED50 [6] | ED50 [7] | ED50 [8] | ED50 [9] | ED50 [10] | ED50 [17] |
| --- | --- | --- | --- | --- | --- | --- | --- | --- | --- | --- | --- | --- | --- | --- | --- | --- | --- |
| Cc1c(N2C[C@H](C3CC3)[C@@H](N)C2)c(F)cn2c(=O)c(C(=O)O)cc(C3CC3)c12 | 0.1 µg/mL (≈ 0.259 µM) | 0.2 µg/mL (≈ 0.519 µM) | 0.39 µg/mL (≈ 1.01 µM) | 12.5 µg/mL (≈ 32.4 µM) | 1.56 µg/mL (≈ 4.05 µM) | 0.78 µg/mL (≈ 2.02 µM) | 0.02 µg/mL (≈ 0.0519 µM) | 0.1 µg/mL (≈ 0.259 µM) | > 32 mg/kg | 11.2 mg/kg | 3 mg/kg | > 50 mg/kg | > 8 mg/kg | > 10 mg/kg | 1.2 mg/kg | > 50 mg/kg |  |
| Cc1c(N2CC[C@@H](C)[C@@H](N)C2)c(F)cn2c(=O)c(C(=O)O)cc(C3CC3)c12 | 0.39 µg/mL (≈ 1.04 µM) | 0.78 µg/mL (≈ 2.09 µM) | 1.56 µg/mL (≈ 4.18 µM) | 12.5 µg/mL (≈ 33.5 µM) | 6.2 µg/mL (≈ 16.6 µM) | 3.1 µg/mL (≈ 8.3 µM) | 0.1 µg/mL (≈ 0.268 µM) | 0.39 µg/mL (≈ 1.04 µM) |  |  |  |  |  |  |  |  |  |
| Cc1c(N2C[C@@H]3CCCC[C@]3(CN)C2)c(F)cn2c(=O)c(C(=O)O)cc(C3CC3)c12 | 0.02 µg/mL (≈ 0.0484 µM) | 1.56 µg/mL (≈ 3.77 µM) | 3.1 µg/mL (≈ 7.5 µM) | 50 µg/mL (≈ 121 µM) | 3.1 µg/mL (≈ 7.5 µM) | 0.2 µg/mL (≈ 0.484 µM) | 0.002 µg/mL (≈ 0.00484 µM) | 0.02 µg/mL (≈ 0.0484 µM) | > 32 mg/kg | 17.7 mg/kg | 1.8 mg/kg |  |  | > 20 mg/kg | > 5 mg/kg | > 50 mg/kg |  |
| Cc1c(N2CCCC(N)C2)c(F)cn2c(=O)c(C(=O)O)cc(C3CC3)c12 (configuration not stated) | 0.05 µg/mL (≈ 0.139 µM) | 0.1 µg/mL (≈ 0.278 µM) | 0.2 µg/mL (≈ 0.556 µM) | 3.1 µg/mL (≈ 8.63 µM) | 0.78 µg/mL (≈ 2.17 µM) | 0.39 µg/mL (≈ 1.09 µM) | 0.01 µg/mL (≈ 0.0278 µM) | 0.02 µg/mL (≈ 0.0556 µM) |  |  |  |  |  |  |  |  |  |
| Cc1c(N2C[C@@H]3CCCC[C@]3(N)C2)c(F)cn2c(=O)c(C(=O)O)cc(C3CC3)c12 | 0.2 µg/mL (≈ 0.501 µM) | 0.78 µg/mL (≈ 1.95 µM) | 1.56 µg/mL (≈ 3.91 µM) | 25 µg/mL (≈ 62.6 µM) | 1.56 µg/mL (≈ 3.91 µM) | 1.56 µg/mL (≈ 3.91 µM) | 0.05 µg/mL (≈ 0.125 µM) | 0.2 µg/mL (≈ 0.501 µM) |  |  |  |  |  |  |  |  |  |
| Cc1c(N2CCCO2)c(F)cn2c(=O)c(C(=O)O)cc(C3CC3)c12 | 3.1 µg/mL (≈ 9.33 µM) | 6.2 µg/mL (≈ 18.7 µM) | 6.2 µg/mL (≈ 18.7 µM) | > 100 µg/mL | 6.2 µg/mL (≈ 18.7 µM) | > 100 µg/mL | 0.78 µg/mL (≈ 2.35 µM) | 6.2 µg/mL (≈ 18.7 µM) |  |  | > 12 mg/kg |  |  |  | > 5 mg/kg |  |  |

Further compounds by falling MIC [1], results first:

| MIC [1] | MIC [2] | MIC [11] | MIC [12] | MIC [13] | MIC [14] | MIC [15] | MIC [16] | SMILES | ED50 [3] | ED50 [4] | ED50 [5] | ED50 [6] | ED50 [7] | ED50 [8] | ED50 [9] | ED50 [10] | ED50 [17] |
| --- | --- | --- | --- | --- | --- | --- | --- | --- | --- | --- | --- | --- | --- | --- | --- | --- | --- |
| 0.2 µg/mL (≈ 0.501 µM) | 0.39 µg/mL (≈ 0.976 µM) | 0.78 µg/mL (≈ 1.95 µM) | 100 µg/mL (≈ 250 µM) | 3.1 µg/mL (≈ 7.76 µM) | 1.56 µg/mL (≈ 3.91 µM) | 0.05 µg/mL (≈ 0.125 µM) | 0.2 µg/mL (≈ 0.501 µM) | Cc1c(N2CCC(N(C)C3CC3)C2)c(F)cn2c(=O)c(C(=O)O)cc(C3CC3)c12 (configuration not stated) |  |  |  |  |  |  |  |  |  |
| 0.2 µg/mL (≈ 0.536 µM) | 0.2 µg/mL (≈ 0.536 µM) | 3.1 µg/mL (≈ 8.3 µM) | 12.5 µg/mL (≈ 33.5 µM) | 0.78 µg/mL (≈ 2.09 µM) | 0.78 µg/mL (≈ 2.09 µM) | 0.05 µg/mL (≈ 0.134 µM) | 0.1 µg/mL (≈ 0.268 µM) | CN[C@H]1CN(c2c(F)cn3c(=O)c(C(=O)O)cc(C4CC4)c3c2C)C[C@@H]1C |  |  |  |  |  |  |  |  |  |
| 0.1 µg/mL (≈ 0.259 µM) | 0.2 µg/mL (≈ 0.519 µM) | 0.39 µg/mL (≈ 1.01 µM) | 12.5 µg/mL (≈ 32.4 µM) | 1.56 µg/mL (≈ 4.05 µM) | 0.78 µg/mL (≈ 2.02 µM) | 0.02 µg/mL (≈ 0.0519 µM) | 0.1 µg/mL (≈ 0.259 µM) | Cc1c(N2C[C@H](N)[C@H](C3CC3)C2)c(F)cn2c(=O)c(C(=O)O)cc(C3CC3)c12 |  |  |  |  |  |  |  |  |  |
| 0.1 µg/mL (≈ 0.255 µM) | 1.56 µg/mL (≈ 3.99 µM) | 1.56 µg/mL (≈ 3.99 µM) | 25 µg/mL (≈ 63.9 µM) | 1.56 µg/mL (≈ 3.99 µM) | 0.39 µg/mL (≈ 0.996 µM) | 0.02 µg/mL (≈ 0.0511 µM) | 0.05 µg/mL (≈ 0.128 µM) | Cc1c(N2CC[C@@H](NCCF)C2)c(F)cn2c(=O)c(C(=O)O)cc(C3CC3)c12 | > 32 mg/kg | 9.6 mg/kg |  | 30.7 mg/kg | 8 mg/kg | 34.1 mg/kg | 4.4 mg/kg | > 50 mg/kg | 2.1 mg/kg |
| 0.05 µg/mL (≈ 0.125 µM) | 0.1 µg/mL (≈ 0.249 µM) | 6.2 µg/mL (≈ 15.4 µM) | 6.2 µg/mL (≈ 15.4 µM) | 6.2 µg/mL (≈ 15.4 µM) | 3.1 µg/mL (≈ 7.72 µM) | 0.01 µg/mL (≈ 0.0249 µM) | 0.02 µg/mL (≈ 0.0498 µM) | Cc1c(N2C[C@@H]3COC[C@]3(CN)C2)c(F)cn2c(=O)c(C(=O)O)cc(C3CC3)c12 |  |  |  |  |  |  |  |  |  |
